Bioassay records: PubChem BioAssay, Sanford-Burnham Center for Chemical Genomics
XBP1 UPR activ: activators of adaptive arm of unfolded protein response (XBP1) | CHO-XBP1 luciferase reporter, IRE1-XBP1 UPR activation, luminescence; percent of tunicamycin response, DMSO as zero | activation, % at 20 µM | actives 0.33% (n = 330,000);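 active means versus positive control, 20 µM dose yields 30% or more activation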;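 further: 100% = tunicamycin at 10 µg/mL and 0% = DMSO only wells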
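assay system = CHO-XBP1 luciferase reporter cells | amount = 1000 cells/well | buffer or medium = F12 plus 10% FBS | compound dosing = single point, 20 µM final compound, 1% DMSO | incubation = 16-18 h cell attachment at 37 °C, then 6 h compound exposure | detection = Steady-Glo luminescence read | controls = tunicamycin 10 µg/mL and vehicle-only wells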
tim23-1 inh: inhibits growth of tim23-1 mutant yeast. AID 463212. S. cerevisiae tim23-1 growth, BacTiter-Glo luminescence, 24 h. inhibition, % at 20 µM. actives 1.3% (n = 330,000);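 active means growth inhibition of the mutant yeast at or above 50%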;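 further: temperature-sensitive mutant grown at 25 °C; plate controls were DMSO-treated mutant yeast for no effect and medium wells lacking yeast for full effect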
tim10-1 inh: tim10-1 yeast growth inhibition. S. cerevisiae tim10-1 ts strain growth, BacTiter-Glo, 24 h. AID 463190. inhibition, % at 20 µM. actives 2.2% (n = 330,000);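 active means inhibition of at least 40%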;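 further: mutant grown at 25 °C; 0% = DMSO wells with yeast and 100% = wells holding no yeast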
TIM10 inh: growth inhibitors of TIM10 yeast strain; S. cerevisiae TIM10 strain growth, BacTiter-Glo luminescence, 24 h; inhibition, % at 10 µM; actives 1.4% (n = 330,000); AID 463195;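 active means inhibition of 40% or more at the single tested concentration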;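 further: wild-type TIM10 isogenic control strain grown at permissive 25 °C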
UPR CHOP act: activators of apoptotic arm of unfolded protein response (CHOP). CHO-CHOP luciferase reporter, UPR activation, luminescence; percent of tunicamycin response over DMSO baseline. actives 0.34% (n = 330,000). activation, % at 10 µM;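 active means at 10 µM dose, activation of 40% or more, normalized to positive control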;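 further: 100% = tunicamycin at 10 µg/mL and 0% = DMSO alone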
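System: CHO-CHOP luciferase reporter cell line; amount: 500 cells/well; buffer or medium: F12 medium containing 10% fetal bovine serum; incubation: 6 h compound exposure at 37 °C after overnight seeding; measured by: luciferase luminescence after 10 min with Steady-Glo reagent; evaluation: % reporter activation, DMSO baseline versus tunicamycin full activation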
tim10-1 confirm: tim10-1 yeast growth inhibition, confirmed; S. cerevisiae tim10-1 ts strain growth, BacTiter-Glo, 24 h; inhibition, % at 20 µM; actives 56% (n = 7,400); shares compounds with tim10-1 inh; AID 463213;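 active means inhibition of yeast growth at or above a set limit in either of two repeat tests at 20 µM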;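 further: tim10-1 mutant grown at permissive 25 °C to find synthetic lethal compounds; 0% = DMSO yeast wells and 100% = medium wells without yeast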
TIM10 conf: TIM10 yeast growth inhibition, confirmed; shares compounds with TIM10 inh; S. cerevisiae tim10 strain growth, BacTiter-Glo luminescence, 24 h; inhibition, % at 10 µM; actives 63% (n = 4,600);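 active means inhibition of yeast growth at or above a set limit in either of two replicates at 10 µM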;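 further: this counterscreen used the strain with wild-type TIM10; 0% = yeast with DMSO and 100% = medium wells lacking yeast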
tim23-1 confirm: confirmation of tim23-1 mutant yeast growth inhibitors | shares compounds with tim23-1 inh | S. cerevisiae tim23-1 growth, BacTiter-Glo luminescence, 24 h | inhibition, % at 20 µM | actives 83% (n = 4,400);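 active means inhibition above about 39% in either of two replicate wells at 20 µM, limit read from the data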;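 further: temperature-sensitive tim23-1 mutant grown at 25 °C; 0% = DMSO wells with yeast and 100% = medium wells without yeast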
* marks the source's active call; other numbers are inactive results; . = not tested or not shown. In the library only some 3.9% were active in any assay of this set; here they are far more common.

SMILES | XBP1 UPR activ | tim23-1 inh | tim10-1 inh | TIM10 inh | UPR CHOP act | tim10-1 confirm | TIM10 conf | tim23-1 confirm
O=C1NC[C@@H](c2ccccc2)OC(=O)[C@@H](Cc2ccc(F)cc2)C/C=C\C[C@@H]1CC(=O)N(CCO)Cc1ccccc1 | 0.4 | 2.9 | 3.8 | 0.2 | 4.2 | . | . | .
O=C1CS(=O)(=O)N(Cc2ccccc2F)c2ccc(Br)cc21 | 1.2 | 71.9* | 40.6* | 31.6 | 0.4 | 47.5* | . | 61.0*
CC1CCCCN1c1nc(-c2ccncc2)nc2ccccc12 (stereo not drawn) | 6.0 | 53.1* | 47.0* | 52.8* | 3.2 | 43.5* | 41.1* | 52.8*
CCCn1nc(NC(=O)c2cccs2)c2cc3cc(OC)ccc3nc21 | 5.8 | 37.1 | 28.7 | 25.0 | 9.0 | . | . | .
Nc1ccc2nn(-c3cc([N+](=O)[O-])ccc3O)nc2c1 | -4.6 | 58.3* | 51.3* | 28.3 | 2.3 | 37.8* | . | 52.8*
CCN1CCN(c2ccc(S(=O)(=O)N3CCOCC3)cc2NC(=O)/C=C/c2ccc([N+](=O)[O-])cc2)CC1 | -2.4 | -1.9 | -0.8 | -0.6 | 1.5 | . | . | .
Cc1nc2c3cc(F)ccc3n(CCN3CCCCC3)c2s1 | 1.5 | 9.2 | 17.1 | 17.5 | 0.6 | . | . | .
CCOn1c(=O)c(-c2cccs2)[n+]([O-])c2ccccc21 | -0.3 | 61.8* | 56.7* | 35.2 | -0.9 | 41.1* | . | 67.5*
CCN(CC)S(=O)(=O)c1c(OC)cc(C)c(Cl)c1C | -0.6 | 28.4 | -8.1 | 16.1 | -1.1 | . | . | .
COc1cccc(C=O)c1OCCCOc1cccc2cccnc12 | 1.0 | 65.2* | 45.0* | 40.8* | 3.9 | 33.0* | 34.4* | 55.0*
FC(F)(F)Sc1ccc(NC(=S)NCc2ccccc2)cc1 | -1.2 | 52.3* | 57.9* | 53.0* | 1.3 | 69.9* | 58.7* | 53.4*
O=C(O)CSCC(=O)N1CCN(Cc2ccc3c(c2)OCO3)CC1 | -4.8 | 10.6 | 3.4 | 7.3 | 1.1 | . | . | .
O=C1NC(c2ccccc2Cl)Nc2ccccc21 (stereo not drawn) | 0.9 | 7.6 | 17.7 | 8.5 | -0.9 | . | . | .
O=C(NCc1ccc(Cl)cc1)C1CCCN1C(=O)Nc1ccccc1 (stereo not drawn) | -2.4 | -10.2 | -0.4 | -10.7 | 2.2 | . | . | .
CNCc1ccccc1Sc1cc(O)ccc1O | 1.9 | 60.1* | 50.9* | 35.8 | 15.8 | 46.6* | . | 55.8*
O=C(Oc1cccc(C(=S)N2CCOCC2)c1)c1ccc([N+](=O)[O-])cc1[N+](=O)[O-] | 0.3 | 78.4* | 83.9* | 84.1* | 22.5 | 84.2* | 90.2* | 86.8*
Cc1[nH]n(-c2ccccc2)c(=O)c1C(C[N+](=O)[O-])c1ccccc1Cl (stereo not drawn) | -2.5 | 74.2* | 60.9* | 44.4* | 1.9 | 58.8* | 56.1* | 74.6*
O=C(Cc1ccc(F)cc1)c1ccc(O)cc1O | 2.9 | 54.8* | 44.0* | 36.7 | 1.8 | 34.8* | . | 44.2*
COc1ccccc1-c1cc(C(=O)N/N=C/c2ccc(C)s2)c2ccccc2n1 | -1.5 | 61.2* | 41.9* | 27.5 | -1.0 | 29.2 | . | 65.0*
CC1CCN(C(=O)c2ccccc2SCC(=O)NCC2CCCCC2)CC1 | -0.9 | 16.8 | 22.5 | 10.1 | 0.5 | . | . | .
O=C(c1ccco1)N1N=C(c2cccs2)CC1c1ccc(F)cc1 (stereo not drawn) | 4.8 | 43.7 | 37.2 | 20.4 | -0.2 | . | . | .
O=S(=O)(c1ccccc1)N1N=C(c2ccc(Cl)cc2)CC1c1ccco1 (stereo not drawn) | -3.5 | 38.9 | 24.8 | 1.1 | -0.2 | . | . | .
Cc1ccc(NC(=O)C(C)c2ccc([N+](=O)[O-])cc2)cc1Cl (stereo not drawn) | 2.3 | 51.4* | 57.9* | 58.7* | -2.4 | 59.2* | 48.4* | 60.8*
CCCc1[nH]nc2c1C(c1cn[nH]c1-c1ccc(F)cc1)C(C#N)=C(N)O2 (stereo not drawn) | -2.9 | 44.1 | 43.8* | 40.8* | -0.5 | 47.7* | 33.8* | .
O=C(CCC(=O)OCC(=O)c1ccccc1)Nc1cccc2cccnc12 | 5.1 | 8.2 | -5.8 | -2.7 | 0.6 | . | . | .
SMILES | XBP1 UPR activ | tim23-1 inh | tim10-1 inh | TIM10 inh | UPR CHOP act | tim10-1 confirm | TIM10 conf | tim23-1 confirm
CCOc1cc(C(=O)Nc2cccc(OCC(=O)N3CCOCC3)c2)cc(OCC)c1OCC | -4.5 | 16.9 | -2.6 | -1.4 | -0.8 | . | . | .
CCOC(=O)c1ccc(N2C(=O)C3CC=CCC3C2=O)cc1 (stereo not drawn) | -0.5 | -6.7 | -11.5 | -13.1 | -0.1 | . | . | .
Cc1ccc(C(OCC(O)CNC(C)c2ccccc2)c2ccccc2)cc1 (stereo not drawn) | 0.4 | 53.9* | 62.3* | 58.6* | 0.1 | 60.5* | 52.4* | 39.4*
Cc1ccc(N=C(NOC(=O)c2ccccc2)c2nonc2N)c(C)c1 | 0.5 | 56.6* | 46.1* | 48.8* | -0.2 | 49.1* | 40.0* | 40.9*
COc1ccc(-c2nc(N)nc(C(F)(F)F)c2-c2cscn2)c(O)c1 | 1.6 | 4.1 | -11.6 | -5.0 | -1.4 | . | . | .
O=[N+]([O-])c1ccc(NC(=S)NCCc2ccc(F)cc2)cc1 | 4.0 | 74.3* | 75.0* | 63.9* | -0.2 | 70.5* | -29.1 | 69.8*
COc1ccc(CNC(=O)C2=CC(c3ccc(C)cc3)=NS(=O)(=O)N2C)cc1 | -1.5 | 2.5 | -4.3 | -6.6 | 1.8 | . | . | .
CCSc1nnc(-c2ccc(C)cc2)c2ccccc12 | -1.4 | 64.2* | 55.4* | 43.8* | -0.6 | 48.7* | 9.0 | 70.2*
Cc1cc(C)n(C(=O)N(c2ccccc2)c2ccccc2)n1 | -1.1 | 18.0 | 19.7 | 9.2 | -0.2 | . | . | .
CC(=O)Cc1nsc(NC(=O)c2ccc(-c3ccccc3Cl)o2)n1 | -1.7 | 51.0* | 48.5* | 25.4 | 2.3 | 43.4* | . | 51.4*
S=c1[nH]nc(-c2ccncc2)n1/N=C/C=C/c1ccccc1 | -3.2 | 12.4 | 15.8 | 14.8 | 1.2 | . | . | .
CCC/C(C#CCCN1C(=O)c2ccccc2C1=O)=C1/c2ccccc2C(=O)N1c1ccccc1 | -2.9 | 8.3 | 8.6 | 6.9 | -0.1 | . | . | .
CCOC(=O)c1c(S(=O)(=O)NCC(=O)NCc2cccc(C)c2)c(C)n(C)c1C | -0.5 | -1.6 | -3.0 | -9.3 | 2.8 | . | . | .
COc1ccccc1N1CCN(C(=O)c2cc3c(C)nc4ccccc4c3o2)CC1 | 0.1 | 54.2* | 48.9* | 17.7 | 1.5 | 16.5 | . | 33.5
